Ecoli tolC – growth inhibitors of E. coli tolC mutant, primary screen, strain BW25113 ΔtolC::kan, 384-well; 65,000 tested, 2.2% active; growth inhibition, % at 10 µM (by protocol); OD615;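 active means growth inhibition at or above a cutoff equal to the mean over every tested compound plus 3 SD, cut at about 60% in these data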;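 further: growth measured after 20 h incubation at 37 °C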
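signal = optical density read at 615 nm | test system = E. coli ΔtolC::kan strain BW25113 | timing = 20 h compound exposure of bacteria at 37 °C | buffer or medium = LB medium plus 50 µg/mL kanamycin | compound dosing = 10 µM final, single dose | evaluation = % inhibition of E. coli growth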
HePTP inh – inhibitors of human HePTP phosphatase, primary screen, biochemical, absorbance, leukemia target; Tyrosine-protein phosphatase non-receptor type 7 (Homo sapiens), P35236; recombinant HePTP phosphatase activity, OD absorbance; inhibition, % at 20 µM; 110,000 tested, 0.64% active; in the data active means inhibition above about 50%;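 further: plate controls were vehicle for no effect and reference inhibitor for full effect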
PostGolgi yeast – phenotypic screen on post-Golgi transport, primary screen. AID 739, 2007. inhibition, % at 10 µM. 98,000 tested, 0.9% active. post-Golgi transport phenotypic cell assay;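 further: yeast cells grown in 1536-well plates; yeast grown about 18 h at 30C before absorbance read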
Ecoli WT expand – growth inhibitors of wild-type E. coli, primary screen, strain BW25113, expanded library, OD600; OD600 absorbance; growth inhibition, % at 100 µM; 98,000 tested, 0.15% active;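 active means growth inhibition above about 50% at one test dose, limit read from the data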;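 further: growth measured after 20 h incubation at 37 °C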
PLAP activator – PLAP enzyme activators, biochemical, luminescence, HTS; purified PLAP enzyme, luminescent substrate read-out; active compounds read high; activation fold at 20 µM; 96,000 tested, 1.2% active; in the data active means activation fold above about 2
Target sequence (P05187 whole entry, looked up): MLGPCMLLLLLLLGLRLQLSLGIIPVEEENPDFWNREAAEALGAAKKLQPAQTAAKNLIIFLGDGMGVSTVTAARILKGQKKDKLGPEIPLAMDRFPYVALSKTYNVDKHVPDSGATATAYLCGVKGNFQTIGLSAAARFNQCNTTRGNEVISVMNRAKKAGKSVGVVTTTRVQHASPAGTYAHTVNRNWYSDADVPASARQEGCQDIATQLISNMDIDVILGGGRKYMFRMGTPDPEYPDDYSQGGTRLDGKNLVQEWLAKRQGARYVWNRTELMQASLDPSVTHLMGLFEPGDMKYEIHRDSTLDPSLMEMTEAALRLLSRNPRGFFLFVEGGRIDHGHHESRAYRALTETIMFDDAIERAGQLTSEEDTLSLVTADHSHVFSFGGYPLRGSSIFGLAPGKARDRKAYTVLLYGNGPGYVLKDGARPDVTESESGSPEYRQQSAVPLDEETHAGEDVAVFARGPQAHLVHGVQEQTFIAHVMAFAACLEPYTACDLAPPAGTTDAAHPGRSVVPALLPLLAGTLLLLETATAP
PostGolgi ctrl – growth inhibition of yeast control strain, primary screen, counter-screen for post-Golgi transport modulator project | efflux-deficient yeast background strain, growth absorbance A615, 16 h | inhibition, % at 10 µM | 98,000 tested, 5% active
Starred values were filed as active, the others as inactive; . = no result shown. A selection: hits, their analogues and other compounds. The true share with any hit is near 5.4%. Unless noted, no stated cut-off is given here; in the data, active means inhibition above about 30%; inactive means the rest.

SMILES	Ecoli tolC	HePTP inh	PostGolgi yeast	Ecoli WT expand	PLAP activator	PostGolgi ctrl
CC(=O)NC(=S)Nc1ccc(-c2nc3ccc(C)cc3s2)cc1	.	.	1	-3	0.9	8
Cc1ccc(NC(=O)C2CCCN(S(=O)(=O)c3cnc[nH]3)C2)c(Br)c1 (stereo not drawn)	12	12	-7	2	1.7	5
Cc1ccc(S(=O)(=O)N(CCC#N)CCN2CCCC2)cc1	-8	-4	6	-4	1.5	30*
COCCCn1c(Cc2csc(Nc3cccc(Cl)c3)n2)nnc1SCC(=O)OC	11	19	-6	21	2*	-3
Cc1ccc(-c2noc(CCCN3C(=O)c4ccccc4C3=O)n2)cc1	.	.	9	-1	1	31*
COc1ccc2c(c1)CCc1c(C(=O)N3CC4(C)CC3CC(C)(C)C4)noc1-2 (stereo not drawn)	59	3	-7	-16	1.2	38*
O=C(Nc1ccccc1F)c1ccc2nc(N3C(=O)CCC3=O)sc2c1	.	.	0	-1	1.1	44*
O=S(=O)(Nc1ccc(S(=O)(=O)N2CCOCC2)cc1)c1ccc(Br)cc1	.	9	.	.	.	.
O=C1NC(=S)N/C1=C/c1ccc(-c2cccc(Cl)c2Cl)o1	.	13	.	.	.	.
COc1cc(C(=O)Nc2nc(-c3cccs3)cs2)cc(OC)c1OC	69*	3	25	0	0.8	48*
O=S(=O)(c1ccc(Oc2ccc(Br)cc2)cc1)N1CCOCC1	53	5	16	-10	1	63*
CCC1CCC/C1=N\NC(=O)c1cc(C)[nH]n1 (stereo not drawn)	.	.	-1	5	2.3*	6
C=CCn1c(-c2cccn(Cc3cccc(Cl)c3)c2=O)n[nH]c1=S	.	.	-1	-1	1	15
COc1cc(NC(=O)c2cc(CC(C)C)on2)c(OC)cc1Cl	68*	4	2	-2	0.9	18
COc1cccc(CN2CCN(C(=O)C(c3ccccc3)c3ccccc3)CC2)c1	.	3	.	.	.	.
Clc1ccc(OCc2nc(-c3ccncc3)no2)c(Cl)c1	19	0	44*	12	0.7	37*
CCOC(=O)c1oc2cc(O)c(CC)cc2c(=O)c1-c1ccc2c(c1)OCCO2	27	2	-6	-4	1.1	30*
Cn1cc(/C=C(/C#N)C(=O)Nc2cccc(Br)c2)c2ccccc21	.	-5	.	.	.	.
CN(C)N1C(=O)c2ccc3c4c(ccc(c24)C1=O)CC3	.	10	.	.	.	.
COc1ccc2c(c1)c(=O)oc1cc(OCC(=O)N3CCC(C)CC3)ccc12	1	13	1	-1	1.3	9
COC(=O)[C@H](CCSC)NC(=O)Nc1ccc(C(C)C)cc1	-4	2	-5	-11	0.8	-2
Cc1noc(C)c1COC(=O)c1ccc2c(c1)OCO2	0	-11	-6	0	0.8	43*
Cc1c(C(=O)N2CCN(CCc3ccccc3)CC2)oc2ccccc12	10	8	7	13	1.5	13
Cc1c(NC(=O)C(C)Sc2nnc(-c3ccccc3)o2)c(=O)n(-c2ccccc2)n1C (stereo not drawn)	-8	9	-2	-10	2.1*	-6
O=C(N/N=C\c1cc(Cl)cc([N+](=O)[O-])c1O)c1ccc(Br)cc1	.	65*	.	.	.	.
SMILES	Ecoli tolC	HePTP inh	PostGolgi yeast	Ecoli WT expand	PLAP activator	PostGolgi ctrl
Oc1ccc(Nc2nc(N3CCCC3)c3ccccc3n2)cc1	33	7	15	-1	1.3	-2
CC(C)CC(c1nnnn1C1CCCC1)N1CCN(c2ccccc2F)CC1 (stereo not drawn)	35	10	72*	-2	1.1	87*
COC(=O)COc1ccc(/C=C2\C(=O)NC(=O)N(c3ccc(C)cc3)C2=O)cc1OC	.	-20	.	.	.	.
Cc1ccc2c(c1)NC(=O)C(CC(=O)NCCCN1CCCCC1)O2 (stereo not drawn)	-13	-2	-4	8	0.8	0
Cn1c2c(c3cc([N+](=O)[O-])ccc31)CCCC2=O	.	11	.	.	.	.
COc1ccccc1-c1cc(C(=O)N/N=C/c2ccc(C)s2)c2ccccc2n1	.	.	10	-13	1.8	92*
CC1CCCN(c2ncnc3c2cnn3-c2ccc(Cl)cc2)C1 (stereo not drawn)	96*	-2	.	.	.	.
Cc1onc(-c2ccccc2)c1C(=O)Nc1nc(-c2cc(F)ccc2F)cs1	-2	3	-2	-9	0.9	0
Cc1onc(-c2ccccc2)c1C(=O)Nc1nnc(N(C)Cc2ccccc2)s1	61*	-5	4	-11	1.2	16
OC(c1cccc(OCc2ccccc2)c1)c1nnc(-c2ccccc2)o1 (stereo not drawn)	75*	14	-1	-10	1.1	56*
COc1cc(CNC2CCCCCC2)cc(OC)c1O	3	8	13	-3	1	6
N#CCCCN1C(=O)C(O)(CC(=O)c2ccc3c(c2)OCCO3)c2ccccc21 (stereo not drawn)	7	3	-7	-5	1	-2
Cn1cccc1/C=C1\CCC/C(=C\c2cccn2C)C1=O	.	.	10	2	1	41*
CCOC(=O)Cc1csc(NC(=O)c2ccc(S(=O)(=O)N3CCCCC3)cc2)n1	62*	11	2	-1	1	6
O=C(CSCC(=O)Nc1cccc(C(F)(F)F)c1)Nc1ccccc1	.	-2	.	.	.	.
O=C(c1cn(-c2ccccc2)nc1-c1cccs1)N1CCN(c2ccc(F)cc2)CC1	.	.	-6	-9	1.1	48*
CCOC(=O)N1CCN(C(=O)Nc2ccc(Cl)cc2)CC1	-8	12	-4	-1	0.8	36*
CC(C)C(=O)Nc1ccc(O)c(-c2nc3ccccc3s2)c1	.	11	.	.	.	.
CS(=O)(=O)c1nc(-c2ccccc2)cc(C(F)(F)F)n1	20	-5	26	19	.	51*
Cc1ccc(Cl)cc1NC(=O)CC(O)(C(F)(F)F)C(F)(F)F	99*	2	9	31	0.9	28
CCCCNC(=S)N(C)/N=C/c1ccccc1C(=O)O	.	.	1	5	1.1	2
Cc1c(O)ccc(-c2[nH]ncc2-c2nc3ccccc3s2)c1O	.	.	14	0	2.2*	-1
CCOC(=O)C1=C(C)N(C)C(C)=C(C(=O)OCC)C1c1ccncc1	8	8	28	-1	1.5	13
CCCOc1nc2c(c(=O)n(C)c(=O)n2C)n1Cc1cccc2ccccc12	65*	4	4	-6	1.6	37*
Cc1nc2cc3ccccc3cc2c(=O)[nH]1	.	.	-3	1	0.9	12
CC/C(=C/C(=O)c1ccncc1)Nc1ccc(O)cc1	.	2	.	.	.	.
COc1ccc(NS(=O)(=O)c2cccc(C(=O)N/N=C(\C)c3ccc(-n4ccnc4)cc3)c2)cc1	.	.	8	-6	2.1*	4
Cc1cc(C)n2nc(C(=O)Nc3nccs3)nc2n1	.	.	-3	0	1	6
Cc1cc(=O)oc2c(CN(CC(C)C)CC(C)C)c(O)ccc12	.	.	-2	8	0.9	8
CC(C)c1cc(Br)ccc1OCCCN1C(=O)NC(C)(C)C1=O	.	.	-4	-6	1.6	38*
